Calls of active or inactive are those of the source. No cut-off for these calls is given here.
Legend:
[1] = system: Homo sapiens; test: Toxicity in HCV genotype 1-infected patient assessed as grade-3 adverse events at 500 to 1000 mg, po bid for 5 days followed by morning dose on day 6; assay type: organism-based; conditions: in vivo, 120 h
Outline: (§1)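 HCV genotype 1-infected patients given oral b.i.d. doses of 500 or 1000 mg for 5 days plus a morning dose on day 6, in hydroxypropyl-β-cyclodextrin vehicle; adverse events with grading, laboratory parameters, vital signs, food consumption, appetite and ECG monitored.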

[2] = system: Homo sapiens; test: Toxicity in human assessed as gastrointestinal side-effects at 300 to 1250 mg, po bid for 5 days followed by morning dose on day 6; assay type: organism-based; conditions: in vivo, 120 h
Outline: (§2)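 Oral b.i.d. dosing for 5 days plus a single morning dose on day 6, in a hydroxypropyl-β-cyclodextrin vehicle. Healthy volunteers received 300, 1000 or 1250 mg; HCV genotype 1-infected patients received 500 or 1000 mg. Monitoring covered adverse events graded by severity, laboratory parameters, vital signs, food consumption, appetite and ECG.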

[3] = system: Hepatitis C virus; test: Antiviral activity against Hepatitis C virus genotype 1b infected in human assessed as reduction in plasma HCV RNA level administered for 10 days measured on day 11; assay type: functional, organism-based; conditions: Hepacivirus hominis
Outline: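 HCV genotype 1a- and 1b-infected patients received oral 1000 mg b.i.d. together with an NS3/4A protease inhibitor at 150 mg q.d. for 10 days. The read-out was the median decrease in plasma HCV RNA (log10 IU/mL) at day 11.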

[4] = system: Homo sapiens; test: Toxicity in HCV genotype 1-infected patient assessed as effect on appetite at 500 to 1000 mg, po bid for 5 days followed by morning dose on day 6; assay type: organism-based; conditions: in vivo, 120 h; outline: as §1
[5] = Selectivity ratio of EC50 for Hepatitis C virus genotype 2a to EC50 for wild-type Hepatitis C virus Con 1b; assay type: functional
Outline: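 Transient replicon assay using chimeric replicons carrying NS5B from genotype 2a or 2b patient isolates. EC50 was compared with that against the genotype 1b replicon.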

[6] = system: Hepatitis C virus; test: Antiviral activity against wild-type Hepatitis C virus Con 1b infected in human HuH7 by transient replicon assay; assay type: functional, organism-based, Hepacivirus hominis; conditions: isolate Con1, Huh-7
[7] = system: Homo sapiens; test: Toxicity in human assessed as grade-4 adverse events at 300 to 1250 mg, po bid for 5 days followed by morning dose on day 6; assay type: organism-based; conditions: in vivo, 120 h; outline: as §2

Compound: COc1ccc2c(c1)C=C1Cn3c-2c(C2CCCCC2)c2ccc(cc23)C(=O)NS(=O)(=O)N(C)CCOCCN(C)C1=O [TMC-647055]
- Activity [1]: Non-toxic
- Activity [2]: Toxic
- Activity [3]: Active
- Activity [4]: Non-toxic
- Ratio EC50 [5]: >200
- EC50 [6]: 51 nM
- Activity [7]: Non-toxic

Source: ChEMBL document CHEMBL3124872, “Discovery and early development of TMC647055, a non-nucleoside inhibitor of the hepatitis C virus NS5B polymerase” (J Med Chem, 2014)
